One block for each compound: values may come before it.
Key:
Adenosine receptor A3 [1] = target: T1, Adenosine receptor A3 (Homo sapiens, UniProt P0DMS8); assay: Displacement of [3H]MRE3008-F20 from human adenosine A3 receptor expressed in CHO cells; range 0.85-0.98; type: cell-based
T1 sequence (P0DMS8 whole entry): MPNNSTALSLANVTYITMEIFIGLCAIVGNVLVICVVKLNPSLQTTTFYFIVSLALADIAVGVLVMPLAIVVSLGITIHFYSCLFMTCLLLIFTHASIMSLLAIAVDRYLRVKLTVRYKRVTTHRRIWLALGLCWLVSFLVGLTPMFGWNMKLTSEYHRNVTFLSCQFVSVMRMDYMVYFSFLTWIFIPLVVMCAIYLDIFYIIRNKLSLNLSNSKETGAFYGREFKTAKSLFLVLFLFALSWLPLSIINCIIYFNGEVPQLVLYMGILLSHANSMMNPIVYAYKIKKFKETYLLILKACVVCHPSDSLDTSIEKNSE

Adenosine receptor A2b [2] = target: T2, Adenosine receptor A2b (Homo sapiens, UniProt P29275); assay: Displacement of [3H]-DPCPX from Adenosine A2b receptor expressed in CHO cells; range 50-63; type: cell-based; conditions: in the assay text read “HEK-293 cells” for “CHO cells”
T2 sequence (P29275 whole entry): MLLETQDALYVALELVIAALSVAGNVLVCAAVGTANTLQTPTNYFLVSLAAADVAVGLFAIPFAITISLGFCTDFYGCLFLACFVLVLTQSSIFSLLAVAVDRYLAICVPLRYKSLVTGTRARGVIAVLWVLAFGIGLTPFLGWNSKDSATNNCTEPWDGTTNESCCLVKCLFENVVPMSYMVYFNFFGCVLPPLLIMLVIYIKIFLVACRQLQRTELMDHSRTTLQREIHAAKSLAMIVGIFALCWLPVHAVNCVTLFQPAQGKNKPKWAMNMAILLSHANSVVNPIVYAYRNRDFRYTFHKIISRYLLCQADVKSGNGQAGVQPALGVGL
How it was run: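 Human recombinant A2B receptor was expressed in HEK-293 cell membranes (20 μg protein). Incubated with 40 nM [3H]DPCPX in 50 mM Tris HCl, 10 mM MgCl2, 1 mM EDTA, 0.1 mM benzamidine, pH 7.4, with 2 IU/mL adenosine deaminase, at least 6–8 test concentrations, 60 min, 25 °C. Nonspecific binding was taken with 100 μM NECA; n=3-6.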

Adenosine receptor A3 [3] = target: T1, Adenosine receptor A3; assay: Inhibition of cAMP accumulation in CHO cells expressing human adenosine A3 receptor; range 4.0-7.5; type: functional, cell-based
[4] = target: Adenosine receptors; A1 & A3 (Homo sapiens) (UniProt P30542+P0DMS8); assay: Ratio of binding affinity of human A1 receptor to that of human A3 receptor; type: protein assay
How it was run: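 Ki ratio from displacement in CHO membranes, 6–8 concentrations, n=3-6, filtration counting. A1: 1 nM [3H]DPCPX, 50 μg protein, 120 min at 25 °C, nonspecific with 10 μM CHA. A3: 1 nM [3H]MRE3008-F20, 50 μg protein, Tris/10 mM MgCl2 pH 7.4, 120 min at 4 °C, nonspecific with 1 μM MRE3008-F20.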

[5] = target: Adenosine receptors; A2b & A3 (Homo sapiens) (UniProt P29275+P0DMS8); assay: Ratio of binding affinity of human A2B receptor to that of human A3 receptor; type: protein assay
How it was run: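 Ki ratio, n=3-6, 6–8 concentrations. A2B in HEK-293 membranes (20 μg): 40 nM [3H]DPCPX, 50 mM Tris HCl, 10 mM MgCl2, 1 mM EDTA, 0.1 mM benzamidine pH 7.4, 2 IU/mL adenosine deaminase, 60 min at 25 °C, nonspecific with 100 μM NECA. A3 in CHO membranes (50 μg): 1 nM [3H]MRE3008-F20, 120 min at 4 °C.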

[6] = target: T3, Adenosine receptor A3 (Homo sapiens) (UniProt P0DMS8); conditions: CHO, 1 uM
T3 sequence (whole entry): T1 sequence (P0DMS8 whole entry)

Adenosine receptor A2a [7] = target: T4, Adenosine receptor A2a (Homo sapiens, UniProt P29274); assay: Displacement of [3H]-SCH- 58261 from human adenosine A2A receptor expressed in CHO cells; range 880-1160; type: cell-based
T4 sequence (P29274 whole entry): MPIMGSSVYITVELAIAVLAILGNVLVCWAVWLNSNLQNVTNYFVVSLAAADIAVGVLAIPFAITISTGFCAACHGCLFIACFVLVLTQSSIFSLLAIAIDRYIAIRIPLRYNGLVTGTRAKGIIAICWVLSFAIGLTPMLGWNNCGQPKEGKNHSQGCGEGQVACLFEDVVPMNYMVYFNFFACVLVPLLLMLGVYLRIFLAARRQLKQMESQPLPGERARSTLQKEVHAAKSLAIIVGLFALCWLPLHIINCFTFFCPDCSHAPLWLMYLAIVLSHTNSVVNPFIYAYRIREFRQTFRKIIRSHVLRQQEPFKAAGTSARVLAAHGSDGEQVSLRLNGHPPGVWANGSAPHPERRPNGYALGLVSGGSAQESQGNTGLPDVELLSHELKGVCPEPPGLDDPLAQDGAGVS
How it was run: (§1)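 Membranes from CHO cells stably expressing human A2A receptor, grown in DMEM/F12 without nucleosides, resuspended in 50 mM Tris HCl, 10 mM MgCl2, pH 7.4; 50 μg protein/assay. Competition with [3H]SCH 58261 at 6–8 or more compound concentrations, 60 min at 25 °C; nonspecific binding with 50 μM NECA. Filtration on GF/B filters, scintillation counting; n=3-6.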

Adenosine receptor A2b [8] = target: T2, Adenosine receptor A2b; assay: Displacement of [3H]-DPCPX from Adenosine A2b receptor expressed in […]; range 719-895; type: cell-based
Adenosine receptor A3 [9] = target: T1, Adenosine receptor A3; assay: Displacement of [3H]MRE3008-F20 from human adenosine A3 receptor expressed in CHO cells; range 33-48; type: cell-based
[10] = target: T3, Adenosine receptor A3 (Homo sapiens); assay: Percentage of blockade by 1 uM of the inhibition by 100 nM IB-MECA-inhibited cAMP accumulation in CHO cells expressing human adenosine A3 receptor.; type: functional, cell-based
How it was run: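 CHO cells stably expressing human A3 receptor; membranes in 50 mM Tris HCl, 10 mM MgCl2, 1 mM EDTA pH 7.4 with 5 μM GTP, 0.5 mM […] and 2.0 IU/mL adenosine deaminase. Preincubated 10 min at 37 °C, then IB-MECA (100 nM) and/or antagonist with 1 mM ATP and 10 μM forskolin for 10 min. Boiled 2 min. cAMP read by [3H]cAMP competition with adrenal binding protein.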

Adenosine receptor A2a [11] = target: T4, Adenosine receptor A2a; assay: Displacement of [3H]-SCH- 58261 from human adenosine A2A receptor expressed in CHO cells; range 65-92; type: cell-based; how it was run: as §1
Adenosine receptor A2b [12] = target: T2, Adenosine receptor A2b; assay: Displacement of [3H]DPCPX from Adenosine A2b receptor expressed in […]; range 260-352; type: cell-based
Adenosine receptor A3 [13] = target: T1, Adenosine receptor A3; assay: Displacement of [3H]MRE3008-F20 from human adenosine A3 receptor expressed in CHO cells; range 0.27-0.34; type: cell-based
Adenosine receptor A1 [14] = target: T5, Adenosine receptor A1 (Homo sapiens, UniProt P30542); assay: Displacement of [3H]DPCPX from human adenosine A1 receptor expressed in CHO cells; range 269-326; type: cell-based
T5 sequence (P30542 whole entry): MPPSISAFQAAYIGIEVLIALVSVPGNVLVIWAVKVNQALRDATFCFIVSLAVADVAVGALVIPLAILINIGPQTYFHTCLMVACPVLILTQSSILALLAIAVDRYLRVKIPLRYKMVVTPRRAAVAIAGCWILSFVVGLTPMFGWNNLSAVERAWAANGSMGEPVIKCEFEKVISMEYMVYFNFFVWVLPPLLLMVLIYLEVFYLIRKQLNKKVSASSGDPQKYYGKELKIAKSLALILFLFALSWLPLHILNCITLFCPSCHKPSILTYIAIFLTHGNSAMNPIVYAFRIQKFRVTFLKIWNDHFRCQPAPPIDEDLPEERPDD

Adenosine receptor A3 [15] = target: T1, Adenosine receptor A3; assay: Inhibition of cAMP accumulation in CHO cells expressing human adenosine A3 receptor; range 2.9-6.0; type: functional, cell-based
[16] = target: T3, Adenosine receptor A3 (Homo sapiens); conditions: CHO, 1 uM; remark: listed apart in the source
Adenosine receptor A2b [17] = target: T2, Adenosine receptor A2b; assay: Displacement of [3H]DPCPX from Adenosine A2b receptor expressed in […]; range 56-75; type: cell-based
Adenosine receptor A2a [18] = target: T4, Adenosine receptor A2a; assay: Displacement of [3H]-SCH- 58261 from human adenosine A2A receptor expressed in CHO cells; range 1.70-2.10; type: cell-based; how it was run: as §1
Adenosine receptor A3 [19] = target: T1, Adenosine receptor A3; assay: Displacement of [3H]MRE3008-F20 from human adenosine A3 receptor expressed in CHO cells; range 285-385; type: cell-based
Adenosine receptor A3 [20] = target: T1, Adenosine receptor A3; assay: Displacement of [3H]MRE3008-F20 from human adenosine A3 receptor expressed in CHO cells; range 7.2-8.9; type: cell-based
Adenosine receptor A2b [21] = target: T2, Adenosine receptor A2b; assay: Displacement of [3H]DPCPX from Adenosine A2b receptor expressed in HEK-293 cells; range 81-101
Adenosine receptor A2a [22] = target: T4, Adenosine receptor A2a; assay: Displacement of [3H]-SCH- 58261 from human adenosine A2A receptor expressed in CHO cells; range 2.40-3.55; type: cell-based
Adenosine receptor A1 [23] = target: T5, Adenosine receptor A1; assay: Displacement of [3H]DPCPX from human adenosine A1 receptor expressed in CHO cells; range 81-127; type: cell-based
Adenosine receptor A3 [24] = target: T1, Adenosine receptor A3; assay: biochemical

SMILES: CCCCn1cc2c(nc(NC(=O)Nc3ccc(OC)cc3)n3nc(-c4ccco4)nc23)n1
- Ki (Adenosine receptor A2a [11]): 0.08 µM
- Ki (Adenosine receptor A2b [12]): 0.303 µM
- Ki (Adenosine receptor A3 [13]): 0.00032 µM
- Ki (Adenosine receptor A1 [14]): 0.296 µM
- IC50 (Adenosine receptor A3 [15]): 0.0041 µM
- Ratio [4]: 925
- Ratio [5]: 946
- inhibition [16]: 93%

SMILES: CCn1cc2c(nc(N)n3nc(-c4ccco4)nc23)n1
- Ki (Adenosine receptor A2b [17]): 0.065 µM
- Ki (Adenosine receptor A2a [18]): 0.00195 µM
- Ki (Adenosine receptor A3 [19]): 0.331 µM
- Ratio [4]: 0.015
- Ratio [5]: 0.19
- inhibition [10]: 25%

SMILES: Cn1cc2c(nc(N)n3nc(-c4ccco4)nc23)n1
- Ki (Adenosine receptor A2a [22]): 0.0028 µM
- Ki (Adenosine receptor A1 [23]): 0.101 µM
- Ratio [4]: 0.33
- Ratio [5]: 0.3
- inhibition [10]: 26%
- Ki (Adenosine receptor A3 [24]): 0.3 µM
- Ki (Adenosine receptor A2b [21]): 0.09 µM

Further lines, results first:

- Ki (Adenosine receptor A3 [1]): 0.0009 µM
- Ki (Adenosine receptor A2b [2]): 0.057 µM
- IC50 (Adenosine receptor A3 [3]): 0.0055 µM
- Ratio [4]: 33
- Ratio [5]: 62.6
- inhibition [6]: 80%
SMILES: CCCn1cc2c(nc(NC(=O)Nc3cccc(Cl)c3)n3nc(-c4ccco4)nc23)n1

- Ki (Adenosine receptor A2a [7]): 1.01 µM
- Ki (Adenosine receptor A2b [8]): 0.802 µM
- Ki (Adenosine receptor A3 [9]): 0.04 µM
- Ratio [4]: 6.27
- Ratio [5]: 20
- inhibition [10]: 49%
SMILES: COc1ccc(NC(=O)Nc2nc3nn(CCCc4ccccc4)cc3c3nc(-c4ccco4)nn23)cc1

- Ki (Adenosine receptor A3 [20]): 0.008 µM
- Ratio [4]: 6.3
- Ratio [5]: 11.2
- inhibition [10]: 58%
- Ki (Adenosine receptor A2b [21]): 0.09 µM
SMILES: O=C(Nc1cccc(Cl)c1)Nc1nc2nn(CCc3ccccc3)cc2c2nc(-c3ccco3)nn12
